Test results as given in ChEMBL document CHEMBL1125548, “Synthesis and pharmacological studies of N-substituted 6-[(2-aminoethyl)amino]-1,3-dimethyl-2,4(1H,3H)-pyrimidinediones, novel class III antiarrhythmic agents” (1992).

Legend:
Canis familiaris [1] = assay: The percentage change of the duration of action potential at 75% repolarization was measured before and after the administration at 1.0 ug/mL; assay type: functional, Canis lupus familiaris
Outline: (§1)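 Canine right-ventricular Purkinje fibers (mongrel dogs 7–11 kg, thiopental-anesthetized) superfused with Tyrode's (pH 7.5, 36 °C, gassed 95% O2/5% CO2). Compounds diluted from 1 mM water stock and added cumulatively. Readings taken 20 min after solution exchange. Result given as percent change in action potential duration.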

Canis familiaris [2] = assay: The percentage change of the duration of action potential at 75% repolarization was measured before and after the administration at 3.0 ug/mL; assay type: functional, Canis lupus familiaris; outline: as §1
Canis familiaris [3] = assay: Concentration required for 50% inhibition of tachycardia induced by isoproterenol (0.5ug/mL, iv) in anesthetized dog; assay type: functional; conditions: Canis lupus familiaris, read-out: ID50 (the source's name)
Canis familiaris [4] = assay: Percentage change of the duration of action potential at 75% repolarization was measured before and after the administration at 10.0 ug/mL; assay type: functional, Canis lupus familiaris; outline: as §1
Canis familiaris [5] = assay: The prolongation effect of the atrial and ventricular effective refractory period was measured before and after the administration at 0.1 mg/kg; assay type: functional, Canis lupus familiaris, Cardiac atrium; conditions: dose 1.0 mg/kg; in the assay text read “1.0 mg/kg” for “0.1 mg/kg”
Outline: (§2)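 In vivo, mongrel dogs of either sex (7–13 kg), anesthetized with pentobarbital sodium 30 mg/kg iv. Left femoral artery cannulated for arterial pressure, femoral vein for drug dosing. Effective refractory period measured before and after administration.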

Canis familiaris [6] = assay: The prolongation effect of the atrial and ventricular effective refractory period was measured before and after the administration at 0.3 mg/kg; assay type: functional, Canis lupus familiaris, Cardiac atrium; outline: as §2
Canis familiaris [7] = assay: The prolongation effect of the atrial and ventricular effective refractory period was measured before and after the administration at 3 mg/kg; assay type: functional, Canis lupus familiaris, Cardiac atrium; outline: as §2
Canis familiaris [8] = organism: Canis familiaris; assay: Action potential amplitude at 0 (ug/mL) concentration; assay type: functional, Canis lupus familiaris
Outline: (§3)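 Purkinje fibers from right ventricle of mongrel dogs (7–11 kg, thiopental sodium 30 mg/kg iv), superfused in organ bath with Tyrode's solution (pH 7.5, 95% O2/5% CO2) at 36 °C. Compounds from 1 mM aqueous stock diluted in Tyrode's, given cumulatively. Data taken 20 min after each solution change. Means ± SD of seven experiments.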

Canis familiaris [9] = organism: Canis familiaris; assay: Action potential amplitude at 0.1(ug/mL) concentration; assay type: functional, Canis lupus familiaris; outline: as §3
Canis familiaris [10] = organism: Canis familiaris; assay: Action potential amplitude at 0.3(ug/mL) concentration; assay type: functional, Canis lupus familiaris; outline: as §3
Canis familiaris [11] = organism: Canis familiaris; assay: Action potential amplitude at 1(ug/mL) concentration; assay type: functional, Canis lupus familiaris; outline: as §3
Canis familiaris [12] = organism: Canis familiaris; assay: Action potential amplitude at 10(ug/mL) concentration; assay type: functional, Canis lupus familiaris; outline: as §3
Canis familiaris [13] = organism: Canis familiaris; assay: Action potential amplitude at 3(ug/mL) concentration; assay type: functional, Canis lupus familiaris; outline: as §3
Canis familiaris [14] = organism: Canis familiaris; assay: Action potential duration at 75% repolarization at 0(ug/mL) concentration; assay type: functional, Canis lupus familiaris; outline: as §3
Canis familiaris [15] = organism: Canis familiaris; assay: Action potential duration at 75% repolarization at 0.1(ug/mL) concentration; assay type: functional, Canis lupus familiaris; outline: as §3
Canis familiaris [16] = organism: Canis familiaris; assay: Action potential duration at 75% repolarization at 0.3(ug/mL) concentration; assay type: functional, Canis lupus familiaris; outline: as §3
Canis familiaris [17] = organism: Canis familiaris; assay: Action potential duration at 75% repolarization at 1(ug/mL) concentration; assay type: functional, Canis lupus familiaris; outline: as §3
Canis familiaris [18] = organism: Canis familiaris; assay: Action potential duration at 75% repolarization at 10(ug/mL) concentration; assay type: functional, Canis lupus familiaris; outline: as §3
Canis familiaris [19] = organism: Canis familiaris; assay: Action potential duration at 75% repolarization at 3(ug/mL) concentration; assay type: functional, Canis lupus familiaris; outline: as §3
Canis familiaris [20] = organism: Canis familiaris; assay: Action potential duration at 90% repolarization at 0(ug/mL) concentration; assay type: functional, Canis lupus familiaris; outline: as §3
Canis familiaris [21] = organism: Canis familiaris; assay: Action potential duration at 90% repolarization at 0.1(ug/mL) concentration; assay type: functional, Canis lupus familiaris; outline: as §3
Canis familiaris [22] = organism: Canis familiaris; assay: Action potential duration at 90% repolarization at 0.3(ug/mL) concentration; assay type: functional, Canis lupus familiaris; outline: as §3
Canis familiaris [23] = organism: Canis familiaris; assay: Action potential duration at 90% repolarization at 1(ug/mL) concentration; assay type: functional, Canis lupus familiaris; outline: as §3
Canis familiaris [24] = organism: Canis familiaris; assay: Action potential duration at 90% repolarization at 10(ug/mL) concentration; assay type: functional, Canis lupus familiaris; outline: as §3
Canis familiaris [25] = organism: Canis familiaris; assay: Action potential duration at 90% repolarization at 3(ug/mL) concentration; assay type: functional, Canis lupus familiaris; outline: as §3
Canis familiaris [26] = organism: Canis familiaris; assay: Resting membrane potential at 0 (ug/mL) concentration; assay type: functional; conditions: Canis lupus familiaris; outline: as §3
Canis familiaris [27] = organism: Canis familiaris; assay: Resting membrane potential at 0.3 (ug/mL) concentration; assay type: functional; conditions: Canis lupus familiaris; outline: as §3
Canis familiaris [28] = organism: Canis familiaris; assay: Resting membrane potential at 1 (ug/mL) concentration; assay type: functional; conditions: Canis lupus familiaris; outline: as §3
Canis familiaris [29] = organism: Canis familiaris; assay: Resting membrane potential at 10 (ug/mL) concentration; assay type: functional; conditions: Canis lupus familiaris; outline: as §3
Canis familiaris [30] = organism: Canis familiaris; assay: Resting membrane potential at 3(ug/mL) concentration; assay type: functional; conditions: Canis lupus familiaris; outline: as §3
Canis familiaris [31] = organism: Canis familiaris; assay: Maximum upstroke velocity of the compound at 0 (ug/mL) concentration; assay type: functional, Canis lupus familiaris; outline: as §3
Canis familiaris [32] = organism: Canis familiaris; assay: Maximum upstroke velocity of the compound at 0.1 (ug/mL) concentration; assay type: functional, Canis lupus familiaris; outline: as §3
Canis familiaris [33] = organism: Canis familiaris; assay: Maximum upstroke velocity of the compound at 0.3 (ug/mL) concentration; assay type: functional, Canis lupus familiaris; outline: as §3
Canis familiaris [34] = organism: Canis familiaris; assay: Maximum upstroke velocity of the compound at 1 (ug/mL) concentration; assay type: functional, Canis lupus familiaris; outline: as §3
Canis familiaris [35] = organism: Canis familiaris; assay: Maximum upstroke velocity of the compound at 10 (ug/mL) concentration; assay type: functional, Canis lupus familiaris; outline: as §3
Canis familiaris [36] = organism: Canis familiaris; assay: Maximum upstroke velocity of the compound at 3 (ug/mL) concentration; assay type: functional, Canis lupus familiaris; outline: as §3
Canis familiaris [37] = organism: Canis familiaris; assay: Action potential duration at 50% repolarization at 0 ug/mL concentration; assay type: functional, Canis lupus familiaris; outline: as §3
Canis familiaris [38] = organism: Canis familiaris; assay: Action potential duration at 50% repolarization at 0.1(ug/mL) concentration; assay type: functional, Canis lupus familiaris; outline: as §3
Canis familiaris [39] = organism: Canis familiaris; assay: Action potential duration at 50% repolarization at 0.3(ug/mL) concentration; assay type: functional, Canis lupus familiaris; outline: as §3
Canis familiaris [40] = organism: Canis familiaris; assay: Action potential duration at 50% repolarization at 1(ug/mL) concentration; assay type: functional, Canis lupus familiaris; outline: as §3
Canis familiaris [41] = organism: Canis familiaris; assay: Action potential duration at 50% repolarization at 10(ug/mL) concentration; assay type: functional, Canis lupus familiaris; outline: as §3
Canis familiaris [42] = organism: Canis familiaris; assay: Action potential duration at 50% repolarization at 3(ug/mL) concentration; assay type: functional, Canis lupus familiaris; outline: as §3
Canis familiaris [43] = organism: Canis familiaris; assay: Resting membrane potential at 0.1 (ug/mL) concentration; assay type: functional; conditions: Canis lupus familiaris; outline: as §3

CN(CCN(C)c1cc(=O)n(C)c(=O)n1C)CC(O)COc1ccccc1 (stereo not given)
APD75 (Canis familiaris [1]): 2.9% | APD75 (Canis familiaris [2]): 8% | ED50 (Canis familiaris [3]): 1 mg/kg

CCN(CC)CCNC(=O)c1ccc(NS(C)(=O)=O)cc1 [SEMATILIDE]
APD75 (Canis familiaris [1]): 19% | APD75 (Canis familiaris [2]): 29%

CSc1ccccc1OCCCN1CCN(c2cc(=O)n(C)c(=O)n2C)CC1.Cl
APD75 (Canis familiaris [1]): 0% | APD75 (Canis familiaris [4]): 0% | APD75 (Canis familiaris [2]): 0%

Cl.Cl.Cn1c(N2CCN(CCCOc3ccc(N)cc3)CC2)cc(=O)n(C)c1=O
APD75 (Canis familiaris [2]): 4%

Cl.Cn1c(N2CCN(CCCOc3ccc(Cl)cc3)CC2)cc(=O)n(C)c1=O
APD75 (Canis familiaris [1]): 14% | APD75 (Canis familiaris [2]): 25% | ERP (Canis familiaris [5]): 13% | ERP (Canis familiaris [6]): 6.3% | ERP (Canis familiaris [7]): 24.3%

Cn1c(NCCNCCCc2ccc([N+](=O)[O-])cc2)cc(=O)n(C)c1=O.O=C(O)C(=O)O
APD75 (Canis familiaris [1]): 9% | APD75 (Canis familiaris [4]): 16% | APD75 (Canis familiaris [2]): 12%

CCN(CCCc1ccc([N+](=O)[O-])cc1)CCNc1cc(=O)n(C)c(=O)n1C.Cl
APD75 (Canis familiaris [1]): 11% | APD75 (Canis familiaris [2]): 16%

Cl.Cn1c(N2CCN(CCOc3ccc([N+](=O)[O-])cc3)CC2)cc(=O)n(C)c1=O
APD75 (Canis familiaris [1]): 8% | APD75 (Canis familiaris [4]): 43% | APD75 (Canis familiaris [2]): 22%

CC(C)NCC(O)c1ccc(NS(C)(=O)=O)cc1 (stereo not given) [SOTALOL]
APD75 (Canis familiaris [1]): 0.7% | APD75 (Canis familiaris [4]): 11.2% | APD75 (Canis familiaris [2]): 8%

Cn1c(NCCNCCCOc2ccccc2)cc(=O)n(C)c1=O
APD75 (Canis familiaris [1]): 4% | APD75 (Canis familiaris [2]): 11.9% | ED50 (Canis familiaris [3]): 0.1 mg/kg

Cl.Cn1c(N2CCN(CCCOc3ccc(F)cc3)CC2)cc(=O)n(C)c1=O
APD75 (Canis familiaris [1]): 9% | APD75 (Canis familiaris [2]): 13% | ERP (Canis familiaris [5]): 5.9% | ERP (Canis familiaris [6]): 5.9% | ERP (Canis familiaris [7]): 11.8%

Cl.Cn1c(N2CCN(CCCOc3cccc(Cl)c3)CC2)cc(=O)n(C)c1=O
APD75 (Canis familiaris [4]): 7% | APD75 (Canis familiaris [2]): 6%

Cl.Cn1c(NCCN(CCO)CCCc2ccc([N+](=O)[O-])cc2)cc(=O)n(C)c1=O
APA (Canis familiaris [8]): 104 mV | APA (Canis familiaris [9]): 101 mV | APA (Canis familiaris [10]): 102 mV | APA (Canis familiaris [11]): 103 mV | APA (Canis familiaris [12]): 107 mV | APA (Canis familiaris [13]): 104 mV | APD75 (Canis familiaris [14]): 313 ms | APD75 (Canis familiaris [15]): 340 ms | APD75 (Canis familiaris [16]): 372 ms | APD75 (Canis familiaris [17]): 428 ms | APD75 (Canis familiaris [18]): 529 ms | APD75 (Canis familiaris [19]): 485 ms | APD75 (Canis familiaris [1]): 22% | APD75 (Canis familiaris [2]): 38% | APD90 (Canis familiaris [20]): 344 ms | APD90 (Canis familiaris [21]): 371 ms | APD90 (Canis familiaris [22]): 409 ms | APD90 (Canis familiaris [23]): 471 ms | APD90 (Canis familiaris [24]): 584 ms | APD90 (Canis familiaris [25]): 533 ms | RMP (Canis familiaris [26]): -88 mV | RMP (Canis familiaris [27]): -87 mV | RMP (Canis familiaris [28]): -87 mV | RMP (Canis familiaris [29]): -90 mV | RMP (Canis familiaris [30]): -87 mV | Max dV/dt (Canis familiaris [31]): 356 V s-1 | Max dV/dt (Canis familiaris [32]): 351 V s-1 | Max dV/dt (Canis familiaris [33]): 348 V s-1 | Max dV/dt (Canis familiaris [34]): 344 V s-1 | Max dV/dt (Canis familiaris [35]): 339 V s-1 | Max dV/dt (Canis familiaris [36]): 341 V s-1 | APD50 (Canis familiaris [37]): 266 ms | APD50 (Canis familiaris [38]): 293 ms | APD50 (Canis familiaris [39]): 315 ms | APD50 (Canis familiaris [40]): 349 ms | APD50 (Canis familiaris [41]): 386 ms | APD50 (Canis familiaris [42]): 369 ms | RMP (Canis familiaris [43]): -85 mV

Cl.Cn1c(N2CCN(CCCOc3ccccc3Cl)CC2)cc(=O)n(C)c1=O
APD75 (Canis familiaris [4]): 7% | APD75 (Canis familiaris [2]): 0%
